Bioassay records from PubChem.
UBC13 polyUb – inhibitors of human UBC13 polyubiquitin chain formation. AID 485273. P61088. 330,000 compounds, 0.47% hits. TR-FRET. inhibition, % at 20 µM; in the data active = inhibition above about 45%, passing the limit was not always enough
Target sequence (P61088 whole entry, looked up): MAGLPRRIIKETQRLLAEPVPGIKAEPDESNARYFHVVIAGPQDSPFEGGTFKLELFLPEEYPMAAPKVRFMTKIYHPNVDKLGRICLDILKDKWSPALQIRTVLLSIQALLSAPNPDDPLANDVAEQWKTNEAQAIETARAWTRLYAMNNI
EBNA-1 inhibitor – blocks EBNA-1 binding to DNA. EBNA-1 DNA binding, fluorescence polarization. inhibition, % at 14.8 µM. 300,000 compounds, 0.34% hits. AID 1950; in the data active = inhibition above about 28%
PREPL inhibitor – inhibitors of human prolyl oligopeptidase-like enzyme PREPL | Q4J6C6 | recombinant PREPL, fluorescence polarization activity-based probe | inhibition, % at 5.96 µM | 320,000 compounds, 0.68% hits | AID 2751; in the data active = inhibition above about 43%;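 also: 0% = enzyme with DMSO and 100% = wells lacking enzyme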
Apaf-1 inh – human Apaf-1 inhibition; O14727; reconstituted apoptosome caspase-3 activity, DEVD-Rh110 fluorescence; inhibition, % at 20 µM; 330,000 compounds, 0.71% hits; active = inhibition of at least 40% at 20 µM;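 also: plate controls were DMSO wells for no effect and DEVD-CHO caspase inhibitor wells for full effect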
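Material: biochemical Apaf-1 apoptosome reconstitution. Medium: Hepes buffer, pH 7.5. Also added: cytochrome c activation, bis-DEVD rhodamine 110 substrate. Timing: 30 min compound preincubation, 50 min activation, room temperature. Measured by: rhodamine 110 fluorescence at Ex 480/Em 540 nm.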
ZTA DNA inh – blocks Epstein-Barr virus ZTA, an EBNA-1 counter-screen; ZTA-DNA binding, fluorescence polarization; 320,000 compounds, 0.15% hits; inhibition, % at 11 µM; in the data active = inhibition above about 33%
Target sequence (P03206 whole entry, looked up): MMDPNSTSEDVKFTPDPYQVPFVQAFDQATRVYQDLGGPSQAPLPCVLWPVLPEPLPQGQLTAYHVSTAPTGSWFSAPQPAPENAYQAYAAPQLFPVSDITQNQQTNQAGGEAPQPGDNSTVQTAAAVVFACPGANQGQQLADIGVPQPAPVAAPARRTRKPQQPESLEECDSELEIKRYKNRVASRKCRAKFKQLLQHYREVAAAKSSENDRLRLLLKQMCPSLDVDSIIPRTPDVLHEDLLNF
Casp3 UBC13 ctr – counter-screen for UBC13 inhibitors: human caspase-3 inhibition. shares compounds with UBC13 polyUb. Recombinant caspase-3, Caspase-Glo 3/7 luminescence, 60 min. inhibition, % at 20 µM. 1,400 compounds, 4% hits;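 active = mean inhibition across replicates above about 26%, limit read from the data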;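 also: plate controls were DMSO with caspase-3 for no effect and DMSO wells lacking enzyme for full effect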
UBC13 conf – human UBC13 polyubiquitin inhibition, confirmed; shares compounds with UBC13 polyUb; UBC13 polyubiquitination, TR-FRET, biochemical; inhibition, % at 10 µM; 1,400 compounds, 68% hits; AID 488859; in the data active = inhibition above about 45%
An asterisk follows results filed as active; ? = inconclusive; . = no result given. Compounds with a hit are over-represented: about 1.7% of the library has one in this group of screens.

SMILES | UBC13 polyUb | EBNA-1 inhibitor | PREPL inhibitor | Apaf-1 inh | ZTA DNA inh | Casp3 UBC13 ctr | UBC13 conf
COc1ccc(-c2nn3c(-c4ccccc4)nnc3s2)cc1 | 11 | 3 | -1 | 11 | -8 | . | .
Cc1ccc(-c2csc(NC(=O)C[n+]3cc(-c4ccc(C)cc4)n4c3CCC4)n2)cc1 | 60* | -1 | -27 | 30 | 15 | 1 | 70*
CCOc1ccc(-c2nn(-c3ccccc3)cc2/C=C2\SC(N)=NC2=O)cc1C | -6 | -2 | -5 | 22 | -17 | . | .
COC(=O)c1ccc(OC(=O)c2ccco2)cc1 | 9 | 3 | 32 | -4 | 2 | . | .
CCOC(=O)C1=C(COC(=O)c2nc(Cl)ccc2Cl)NC(=O)NC1C (stereo not given) | 10 | . | . | 5 | . | . | .
C=CCn1c(N2CCN(c3ccc(OC)cc3)CC2)nc2c1c(=O)n(C)c(=O)n2C | 4 | 7 | 43 | -11 | -1 | . | .
CCCS(=O)(=O)n1nc(-c2ccc(OC)cc2OC)cc1N | 5 | -1 | -1 | 8 | -14 | . | .
Cc1cc2ccccc2c(=O)[nH]1 | 4 | 12 | 1 | -18 | 13 | . | .
O=C(c1ccc(F)cc1)C1CCN(S(=O)(=O)c2ccccc2)CC1 | -7 | -2 | -20 | 2 | -12 | . | .
CC(=O)c1ccc(N2CCN(S(=O)(=O)c3ccc4c(c3)CC(=O)N4)CC2)cc1 | -3 | 7 | 16 | -4 | 8 | . | .
C#Cc1ccc([C@H]2C=C(C(=O)N3CCOCC3)O[C@@H](OCc3ccc(CO)cc3)C2)cc1 | -10 | 2 | 29 | 6 | -8 | . | .
Cc1ccc(C(C(=O)NC(C)(C)C)N(Cc2ccccc2)C(=O)c2snc(C(N)=O)c2N)o1 (stereo not given) | 71* | 4 | -8 | 1 | -19 | 5 | 66*
COc1ccc(-c2c(C#Cc3ccsc3)c3cc(-c4ccc5c(c4)OCO5)ccc3n2C)cc1 | -1 | . | 15 | 1 | 11 | . | .
Cc1ccc(NC(=S)NNC(=O)c2nnn(-c3ccccc3)c2C)cc1 | 45* | 1 | -3 | 9 | 0 | 3 | 48*
O=C(O)C1C2C=CC(C2)C1C(=O)NCCCN1CCCC1=O (stereo not given) | 6 | 7 | -5 | -2 | 25 | . | .
O=C(NC1(C(F)(F)F)N=C2SCCN2C1=O)c1cccnc1 (stereo not given) | 48* | -16 | -11 | 1 | 1 | -3 | -8
Cc1ccccc1N(C)S(=O)(=O)c1nnc(NC(=O)c2ccccc2F)s1 | -4 | 11 | 4 | 2 | -12 | . | .
O=C(NCc1ccc2c(c1)OCO2)c1cc(-n2cnnc2)ccc1Cl | -14 | 4 | 0 | 2 | -4 | . | .
Oc1ccc2ccccc2c1CNc1ccccn1 | 56* | 5 | -27 | 1 | -10 | -2 | 49*
COc1cccc(CNCCc2c[nH]c3ccccc23)c1OCc1ccccc1 | 39 | 3 | -36 | 2 | -2 | . | .
Cc1cccc(NC(=O)c2cc(-c3ccc(C)s3)nc3ccccc23)n1 | 47* | 8 | -2 | 0 | 8 | 3 | 40
CCOC(=O)C1=C(COC(=O)c2ncc(Cl)c(Cl)c2Cl)NC(=O)NC1C (stereo not given) | 76* | -6 | -28 | 13 | 2 | -2 | 87*
CCOC(=O)c1nn(-c2ccccc2)c(=O)cc1OCC(=O)Nc1ccccc1OCC | 57* | -2 | -3 | 2 | 0 | -2 | ?
O=C(CSc1nnc(C2COc3ccccc3O2)o1)N1CCCc2ccccc21 (stereo not given) | 1 | 0 | -1 | 23 | 4 | . | .
CCN(CC)S(=O)(=O)c1ccc(NC(=O)COc2cccc(-n3cnnn3)c2)cc1 | 3 | . | 12 | 1 | . | . | .
SMILES | UBC13 polyUb | EBNA-1 inhibitor | PREPL inhibitor | Apaf-1 inh | ZTA DNA inh | Casp3 UBC13 ctr | UBC13 conf
CCN1CCN(C(=O)CSc2cc(=O)n(CC)c3ccccc23)CC1 | 47* | 6 | -1 | 2 | -4 | -2 | ?
CCCCN(C)CCNC(=O)c1cc2c(-c3ccccc3F)nn(C)c2s1 | 29 | -2 | -39 | 7 | -8 | . | .
Cc1ccn2c(NC3CCCC3)c(-c3ccncc3)nc2c1 | 20 | 5 | 2 | -7 | 2 | . | .
O=C(Cn1nc(-c2nn(CC(=O)c3ccccc3)c3[n+]2CCCCC3)[n+]2c1CCCCC2)c1ccccc1 | 78* | 10 | 39 | -7 | 9 | 2 | 13
N#CC1=C(N)OC2=C(C(=O)CCC2)[C@]12C(=O)N(CC(N)=O)c1ccccc12 | 7 | 2 | -6 | -4 | 9 | . | .
CC(=O)Nc1ccc(S(=O)(=O)NCC2CCC(C(=O)NC3CCCCCC3)CC2)cc1 (stereo not given) | 11 | 2 | 0 | -8 | 18 | . | .
N#CC1=C(N)Oc2n[nH]c(-c3ccccc3)c2C1c1ccsc1 (stereo not given) | -3 | 1 | 1 | 9 | -9 | . | .
Cc1cc(-c2nnc(SCC(=O)Nc3nc(-c4ccc(Cl)cc4)cs3)o2)no1 | 49* | 13 | -13 | -15 | 5 | 1 | -11
CCCCCCSc1cc(-c2nc3cc(C)ccn3c2NC2CCCCC2)ccc1OC | 51* | -10 | 7 | 21 | -15 | -1 | 30
Nc1ccc2c(c1)CC(=O)c1ccccc1S2 | 5 | 3 | 7 | 9 | -6 | . | .
c1ccc(CCCCN2C(Nc3ccccc3)=NC[C@@H]2Cc2ccccc2)cc1 | 49* | 1 | -6 | 31 | -11 | -4 | 17
CCS(=O)(=O)N1N=C(c2ccccc2)CC1c1ccc2nccnc2c1 (stereo not given) | -1 | -10 | -6 | -5 | 2 | . | .
COc1cccc(S(=O)(=O)Nc2ccc(C(=O)N3CCCCCC3)cc2)c1 | 4 | 7 | -4 | 4 | 8 | . | .
COc1ccccc1-c1ccc(SCC(=O)N2CCOCC2)nn1 | -10 | 1 | 14 | 2 | -3 | . | .
O=C(CCN1C(=O)/C(=C/c2ccccc2Cl)SC1=S)NCCCN1CCOCC1 | 45* | -8 | -36 | 8 | -11 | 0 | 61*
CCC(C)(C)NC(=O)CN(C(=O)c1snc(C(N)=O)c1N)c1ccc2nc(C)sc2c1 | 74* | 2 | 11 | 0 | -6 | 2 | 83*
COc1ccc(CCN2CCC(Nc3nc4ccccc4n3Cc3ccc(F)cc3)CC2)cc1 | 48* | 2 | 38 | 56* | -12 | 1 | 27
Cc1ccc(CS(=O)(=O)c2ncc(Cl)c(C(=O)Nc3nnc(C(C)C)s3)n2)cc1 | 50* | 0 | 3 | 2 | 12 | 1 | 63*
COc1cc2c3nnc(-c4ccc(F)cc4)c-3cn(Cc3ccc(C)cc3)c2cc1OC | 49* | 17 | -42 | 37 | 7 | 2 | 16
CC12CN3CCN(CC(C3)C1(O)CN1CCOCC1)C2 (stereo not given) | -12 | -14 | 1 | -11 | -1 | . | .
CCC(CO)Oc1cc(NCc2ccc(O)cc2)c2ncn(C(C)C)c2c1 (stereo not given) | 4 | . | 17 | 4 | . | . | .
